According to paper PMC5901702 (Journal of biomolecular screening, 2012):

How the values were obtained:
[1] = biological target: T1, rat IDE (Rattus norvegicus, UniProt P35559); assay: Dose-response of rat IDE activation; assay type: biochemical; details: for dose-response profile: rat IDE activation, a-factor–based substrate
T1 sequence (P35559 1-1019): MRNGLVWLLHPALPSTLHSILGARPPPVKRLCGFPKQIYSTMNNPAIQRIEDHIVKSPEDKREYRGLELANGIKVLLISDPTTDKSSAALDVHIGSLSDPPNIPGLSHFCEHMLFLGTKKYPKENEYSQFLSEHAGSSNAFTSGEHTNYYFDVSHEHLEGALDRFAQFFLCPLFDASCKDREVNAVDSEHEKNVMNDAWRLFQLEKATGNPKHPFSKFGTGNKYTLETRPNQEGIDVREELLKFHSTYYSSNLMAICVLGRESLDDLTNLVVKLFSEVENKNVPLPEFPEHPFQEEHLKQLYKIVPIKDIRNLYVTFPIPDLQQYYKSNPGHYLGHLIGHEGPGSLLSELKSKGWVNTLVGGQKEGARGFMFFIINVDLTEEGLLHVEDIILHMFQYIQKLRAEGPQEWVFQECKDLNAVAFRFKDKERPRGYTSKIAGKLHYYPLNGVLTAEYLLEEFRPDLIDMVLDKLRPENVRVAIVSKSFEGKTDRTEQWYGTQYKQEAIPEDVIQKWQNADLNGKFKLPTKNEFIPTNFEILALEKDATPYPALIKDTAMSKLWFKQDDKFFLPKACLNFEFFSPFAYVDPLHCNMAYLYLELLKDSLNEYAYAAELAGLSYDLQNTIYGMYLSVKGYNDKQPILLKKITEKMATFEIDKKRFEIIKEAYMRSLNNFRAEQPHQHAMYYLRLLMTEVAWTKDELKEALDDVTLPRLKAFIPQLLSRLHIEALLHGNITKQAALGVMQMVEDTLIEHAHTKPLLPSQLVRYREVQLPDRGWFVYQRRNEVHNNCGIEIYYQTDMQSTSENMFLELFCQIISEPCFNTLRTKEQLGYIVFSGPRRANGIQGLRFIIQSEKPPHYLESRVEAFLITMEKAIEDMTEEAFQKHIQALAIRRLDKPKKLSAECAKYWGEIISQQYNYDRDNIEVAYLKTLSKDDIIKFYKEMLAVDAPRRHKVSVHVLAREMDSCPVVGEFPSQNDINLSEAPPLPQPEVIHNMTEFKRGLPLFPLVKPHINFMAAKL
In short: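 Rat IDE (10 µg/mL) in 0.1 M KPi pH 7.6 was preincubated 10 min at 37 °C with activator (up to 1 mM), then mixed 1:1 with a-factor–based fluorogenic substrate (50 µM final). Fluorescence (320 ex) was read over 60 min and rate taken from the 15–30 min window. Baseline was subtracted and rates normalized to trypsin/pronase E full digestion. AC50 came from best-fit curves, or [Max]50 where the curve was not sigmoidal.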

[2] = biological target: T2, Ste23p (Saccharomyces cerevisiae, UniProt Q06010); assay: Target specificity: Ste23p activity with a-factor–based peptide; assay type: biochemical, yeast; details: 100 µM compound; 30 °C; relative to DMSO control = 100%
T2 sequence (Q06010 1-1027): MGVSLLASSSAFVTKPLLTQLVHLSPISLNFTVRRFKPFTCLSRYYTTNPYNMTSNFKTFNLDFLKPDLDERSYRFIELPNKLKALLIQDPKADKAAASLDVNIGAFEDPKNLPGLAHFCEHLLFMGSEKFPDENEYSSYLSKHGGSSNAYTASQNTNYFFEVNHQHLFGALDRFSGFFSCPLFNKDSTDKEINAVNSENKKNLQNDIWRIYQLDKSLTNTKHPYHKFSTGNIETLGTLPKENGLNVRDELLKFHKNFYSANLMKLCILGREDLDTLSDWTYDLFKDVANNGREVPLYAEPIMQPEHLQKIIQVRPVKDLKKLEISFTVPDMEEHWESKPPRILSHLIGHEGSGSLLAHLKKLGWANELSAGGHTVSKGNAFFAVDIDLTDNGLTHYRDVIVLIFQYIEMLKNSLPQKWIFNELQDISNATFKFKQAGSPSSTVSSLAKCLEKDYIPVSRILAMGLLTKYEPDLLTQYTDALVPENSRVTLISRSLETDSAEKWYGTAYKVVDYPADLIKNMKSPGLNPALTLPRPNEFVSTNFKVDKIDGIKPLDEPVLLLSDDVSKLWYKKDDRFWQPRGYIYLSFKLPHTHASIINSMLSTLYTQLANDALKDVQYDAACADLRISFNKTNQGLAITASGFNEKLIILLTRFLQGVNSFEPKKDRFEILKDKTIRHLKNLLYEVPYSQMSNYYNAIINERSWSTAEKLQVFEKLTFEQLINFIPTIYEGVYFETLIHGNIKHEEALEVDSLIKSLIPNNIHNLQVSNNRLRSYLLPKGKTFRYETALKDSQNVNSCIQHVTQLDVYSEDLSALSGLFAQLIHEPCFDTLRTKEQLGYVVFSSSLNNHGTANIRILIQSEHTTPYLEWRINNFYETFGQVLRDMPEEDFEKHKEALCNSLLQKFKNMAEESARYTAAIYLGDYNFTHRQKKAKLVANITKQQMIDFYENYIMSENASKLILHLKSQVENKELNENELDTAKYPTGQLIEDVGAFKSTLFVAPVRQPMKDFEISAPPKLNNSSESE
In short: (§1)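 Single-dose specificity assay with a-factor–based fluorogenic peptide (50 µM) in 0.1 M KPi pH 7.6. Ste23p was used at 10 µg/mL and 30 °C; trypsin and pronase E at 0.5 µg/mL each under the 37 °C HTS conditions. Enzymes were preincubated 10 min with 100 µM compound. Triplicate rates were normalized by trypsin/pronase full digestion and given relative to DMSO control (100%).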

[3] = tested on: yeast y272 cotransformed with pWS192 and pWS496; assay: Yeast toxicity assay; assay type: cell-based; details: for yeast saturation density relative to DMSO-treated control: 100 µM compound, 44 h at 30 °C; for yeast saturation density relative to DMSO-treated culture: lower concentrations of compounds
In short: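 Saturated starter culture of y272 carrying pWS192 (MFA1) and pWS496 (PGK-driven HA-tagged rat IDE) was diluted 1:2000 into SC-UW and treated with DMSO or compound (100 µM, or lower empirically chosen doses), in triplicate. Cultures were grown 44 h at 30 °C, or 72 h where needed.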

[4] = tested on: pronase E; assay: Target specificity: pronase E activity with a-factor–based peptide; assay type: biochemical; details: 100 µM compound; relative to DMSO control = 100%
In short: as §1

[5] = biological target: T1, rat IDE; assay: Kinetic analysis of rat IDE in presence of activator; assay type: biochemical; details: compound 100 µM; 0.1 M KPi pH 7.6; DMSO control 154.8 ± 12.26
[6] = biological target: T1, rat IDE; assay: a-Factor production bioassay; assay type: cell-based; details: 72 h, relative to DMSO-treated control

Row | Structure (SMILES) | Saturation of activation ([1]; highest concentration tested 1 mM) | dose-response profile [1] | % Activity Ste23p [2] [%] | yeast saturation density relative to DMSO-treated control [3] | % Activity Pronase [4] [%] | Vmax [5] [nmol/min/mg] | IDE-mediated a-factor production in vivo ([6]; 100 µM compound) | yeast saturation density relative to DMSO-treated culture ([3]; 44 h) [%] | IDE-mediated a-factor production in vivo ([6]; 12.5 µM compound) | IDE-mediated a-factor production in vivo ([6]; 50 µM compound) | yeast culture density relative to DMSO-treated culture ([3]; incubation extended to 72 h) [%] | saturated growth of treated yeast cultures ([3]; lowest concentration evaluated 12.5 µM, 44 h) | IDE-mediated a-factor production in vivo ([6]; 25 µM compound)
1 | O=S(=O)(O)CCCc1cccc2ccccc12 [Compound 1] | not achieved | classic sigmoidal dose-responses | 112.0 ± 5.4 | > 90% | 100.9 ± 0.1 | 194.1 ± 5.85 |  |  |  |  |  |  | 
2 | Cn1ncc2c(NCCc3ccccc3)nc(Cl)nc21 [Compound 2] |  | classic sigmoidal dose-responses | 117.2 ± 2.8 |  | 89.2 ± 0.6 | 164.2 ± 6.4 | reduced the yield of a-factor produced |  |  |  |  |  | 
3 | O=S(=O)(O)c1cc(O)c2c(O)c(N=Nc3cccc4ccccc34)c(S(=O)(=O)O)cc2c1 [Compound 3] |  | inverted bell-shaped activation curve | 90.4 ± 0.6 | > 90% | 103.8 ± 0.1 |  | enhanced a-factor production in vivo |  |  |  |  |  | 
4 | Nc1nc(SCc2ccccc2Cl)cc(C(=O)O)n1 [Compound 5] |  | inverted bell-shaped activation curve | 103.4 ± 1.6 |  |  | 127.8 ± 10.41 |  | > 90 | enhanced a-factor production in vivo |  |  |  | 
5 | O=C(CCN1CC2CCC(CC2)C1)c1cccs1 [Compound 6] |  | classic sigmoidal dose-responses | 82 ± 0.3 | completely inhibited growth | 104.4 ± 0.0 | 176.3 ± 7.35 |  | > 90 |  | enhanced a-factor production in vivo |  |  | 
6 | O=C(O)c1ccc(Oc2nc3ccccc3s2)cc1 [Compound 7] |  | classic sigmoidal dose-responses | 102.1 ± 1.7 |  | 104.3 ± 0.9 | 194.1 ± 13.81 | reduced the yield of a-factor produced |  |  |  | > 85 | did not achieve saturated growth | 
7 | O=[N+]([O-])/C=C/c1cc2ccccc2[nH]1 [Compound 8] |  | inverted bell-shaped activation curve | 80.1 ± 6.0 | completely inhibited growth | 93.3 ± 1.8 | 185.0 ± 9.73 |  | > 90 |  |  |  |  | enhanced a-factor production in vivo
